Values after ≈ are worked out from the molar mass of the structure shown.
Columns and labels:
Staphylococcus aureus [1] = assay: Antibacterial activity against tetracycline-susceptible Staphylococcus aureus ATCC 13709 Smith isolate SA100; format: functional
Summary of the method: (§1)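 Broth microdilution MIC following CLSI methods in cation-adjusted Mueller Hinton broth, prepared fresh and held at 4 °C before testing. Defibrinated horse blood added to the medium where appropriate. Runs accepted when quality control ranges for comparator antibiotics and ATCC QC strains were met.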

Staphylococcus aureus [2] = assay: Antibacterial activity against tetracycline-resistant Staphylococcus aureus isolate SA158 expressing TetK gene; format: functional
Staphylococcus aureus [3] = assay: Antibacterial activity against Staphylococcus aureus ATCC 13709 infected in CD-1 mouse assessed as increase in survival at 3 mg/kg, iv administered as single dose 1 hr post infection measured after 48 hrs post infection; format: functional
Summary of the method: (§2)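 Mouse septicemia screen: S. aureus grown to log phase, diluted in 5% mucin to give 90% mortality within 48 h, inoculum 1.98 × 10⁶ CFU/mouse, 0.5 mL intraperitoneal into female CD-1 mice (18−20 g). Six mice per group. Single 30 mg/kg oral gavage or 3 mg/kg IV dose 1 h post infection. Infection controls received sterile water vehicle. Survival recorded at 48 h.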

Streptococcus pneumoniae [4] = assay: Antibacterial activity against Streptococcus pneumoniae ATCC 49619 isolate 106; format: functional
Summary of the method: (§3)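 MIC by broth microdilution in liquid medium per CLSI, in cation-adjusted Mueller Hinton broth made fresh and held at 4 °C before testing. Horse blood (defibrinated) added to the medium where appropriate. Runs were accepted only when the comparator antibiotics and ATCC QC strains fell within their recommended ranges.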

Mus musculus = assay: (§4) Oral bioavailability in CD1 mouse at 30 mg/kg; format: ADME, organism-based; conditions: mouse, in vivo, BLD = below limit of detection
Staphylococcus aureus [5] = assay: Antibacterial activity against tetracycline-resistant Staphylococcus aureus isolate SA161 expressing TetM gene; format: functional; summary of the method: as §1
Escherichia coli [6] = assay: Antibacterial activity against Escherichia coli ATCC 25922 isolate 107; format: functional; summary of the method: as §3
Escherichia coli [7] = assay: Antibacterial activity against Escherichia coli isolate EC155 expressing tetA gene; format: functional; summary of the method: as §3
Klebsiella pneumoniae = assay: Antibacterial activity against Klebsiella pneumoniae ATCC 13883; format: functional; summary of the method: as §3
Staphylococcus aureus [8] = assay: Antibacterial activity against Staphylococcus aureus ATCC 13709 infected in CD-1 mouse assessed as increase in survival at 30 mg/kg, po administered as single dose 1 hr post infection measured after 48 hrs post infection; format: functional; summary of the method: as §2
Streptococcus pneumoniae [9] = assay: Antibacterial activity against tetracycline-resistant Streptococcus pneumoniae isolate 160 expressing tetM gene; format: functional
Haemophilus influenzae [10] = assay: Antibacterial activity against Haemophilus influenzae 551; format: functional; summary of the method: as §3
[11] = Oral bioavailability in rat; format: ADME, organism-based; conditions: in vivo
Streptococcus pneumoniae [12] = assay: Antibacterial activity against Streptococcus pneumoniae 1629 infected in immunocompetent CD-1 mouse infection model assessed as reduction in lung CFU at 30 mg/kg, po administered 5, 24 and 36 hrs post infection measured 48 hrs post treatment
Acinetobacter baumannii = assay: Antibacterial activity against Acinetobacter baumannii; format: functional; summary of the method: as §3
Haemophilus influenzae [13] = assay: Antibacterial activity against Haemophilus influenzae 551 infected in immunocompetent Sprague-Dawley rat assessed as reduction in lung CFU per gram of tissue at 100 mg/kg, po administered 5, 24 and 48 hrs post infection measured after 72 hrs; format: functional
Summary of the method: (§5)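 Male Sprague-Dawley rats (175–200 g), immunocompetent, infected intratracheally with H. influenzae 551 (0.05 mL) under light anesthesia. Dosing at 5, 24 and 48 h post infection: test agent 100 mg/kg/dose orally or 25 mg/kg/dose IV; azithromycin 50 mg/kg/dose orally. Six rats per dose. Lungs removed 72 h after treatment began, homogenized, serially diluted, plated on TSA-II, incubated overnight at 37 °C in 5% CO2; CFU/g lung calculated.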

Streptococcus pyogenes = assay: Antibacterial activity against Streptococcus pyogenes; format: functional; summary of the method: as §3
Staphylococcus aureus [14] = assay: Antibacterial activity against methicillin-resistant Staphylococcus aureus VL-137; format: functional; summary of the method: as §1
Staphylococcus aureus [15] = assay: Antibacterial activity against methicillin-resistant Staphylococcus aureus VL-137 infected in neutropenic Balb/c mouse assessed as reduction in lung CFU at 10 mg/kg, iv administered 2 and 12 hrs post infection measured 24 hrs post treatment; format: functional
Summary of the method: (§6)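 Female Balb/c mice (18−20 g) made neutropenic with IP cyclophosphamide, 150 and 100 mg/kg on days −4 and −1. Intranasal infection under light anesthesia. Treatment at 2 and 12 h post infection, oral 50 mg/kg/dose or IV 10 mg/kg/dose, six mice per group. At 24 h lungs were homogenized and plated on TSA (37 °C, 5% CO₂, overnight). Read-out is CFU/g lung.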

Haemophilus influenzae [16] = assay: Antibacterial activity against Haemophilus influenzae 551 infected in immunocompetent Sprague-Dawley rat assessed as reduction in lung CFU per gram of tissue at 25 mg/kg, iv administered 5, 24 and 48 hrs post infection measured after 72 hrs; format: functional; summary of the method: as §5
Moraxella catarrhalis = assay: Antibacterial activity against Moraxella catarrhalis; format: functional; summary of the method: as §3
Streptococcus pneumoniae [17] = assay: Antibacterial activity against Streptococcus pneumoniae SPN160; format: functional; summary of the method: as §1
Staphylococcus aureus [18] = assay: Antibacterial activity against methicillin-resistant Staphylococcus aureus VL-137 infected in neutropenic Balb/c mouse assessed as reduction in lung CFU at 50 mg/kg, po administered 2 and 12 hrs post infection measured 24 hrs post treatment; format: functional; summary of the method: as §6
[19] = Oral bioavailability in human; format: ADME, organism-based; conditions: in vivo
[20] = as §4; format: ADME, organism-based; conditions: CD1, mouse, in vivo
Staphylococcus aureus [21] = assay: Antibacterial activity against Staphylococcus aureus ATCC 13709 infected in po dosed CD-1 mouse assessed as increase in survival administered as single dose 1 hr post infection measured after 48 hrs post infection; format: functional; conditions: ATCC 13709, po, read-out: PD50
Haemophilus influenzae [22] = assay: Antibacterial activity against Haemophilus influenzae 551 infected in immunocompetent Sprague-Dawley rat assessed as reduction in lung CFU per gram of tissue at 50 mg/kg, po administered 5, 24 and 48 hrs post infection measured after 72 hrs; format: functional; summary of the method: as §5

Structure (SMILES)	MIC (Staphylococcus aureus [1])	MIC (Staphylococcus aureus [2])	survival at 3 mg/kg (Staphylococcus aureus [3])	MIC (Streptococcus pneumoniae [4])	MIC (Staphylococcus aureus [5])	MIC (Escherichia coli [6])	MIC (Escherichia coli [7])	MIC (Klebsiella pneumoniae)	survival at 30 mg/kg (Staphylococcus aureus [8])	MIC (Streptococcus pneumoniae [9])	MIC50 (Haemophilus influenzae [10])	MIC90 (Haemophilus influenzae [10])	bioavailability [11]	log10CFU/g (Streptococcus pneumoniae [12])	MIC (Streptococcus pyogenes)	MIC50 (Streptococcus pyogenes)	MIC90 (Streptococcus pyogenes)	MIC50 (Staphylococcus aureus [14])	MIC90 (Staphylococcus aureus [14])	log10CFU/g (Staphylococcus aureus [15])	also measured
CN(C)c1cc(NC(=O)CNC(C)(C)C)c(O)c2c1C[C@H]1C[C@H]3[C@H](N(C)C)C(O)=C(C(N)=O)C(=O)[C@@]3(O)C(O)=C1C2=O [TIGECYCLINE]	0.063 mg/L (≈ 0.108 µM)	0.063 mg/L (≈ 0.108 µM)	100%	0.016 mg/L (≈ 0.0273 µM)	0.13 mg/L (≈ 0.222 µM)	0.125 mg/L (≈ 0.213 µM)	0.5 mg/L (≈ 0.854 µM)	0.125 mg/L (≈ 0.213 µM)	0%	0.016 mg/L (≈ 0.0273 µM)	–	–	–	–	–	–	–	–	–	–	F (Mus musculus): BLD
CN(C)[C@@H]1C(O)=C(C(N)=O)C(=O)[C@@]2(O)C(O)=C3C(=O)c4c(O)c(NC(=O)[C@@H]5CCCN5C)cc(F)c4C[C@H]3C[C@@H]12 [TP-271]	0.13 mg/L (≈ 0.233 µM)	0.13 mg/L (≈ 0.233 µM)	100%	0.016 mg/L (≈ 0.0286 µM)	0.25 mg/L (≈ 0.448 µM)	0.25 mg/L (≈ 0.448 µM)	8 mg/L (≈ 14.3 µM)	2 mg/L (≈ 3.58 µM)	100%	0.016 mg/L (≈ 0.0286 µM)	0.25 mg/L (≈ 0.448 µM)	0.5 mg/L (≈ 0.895 µM)	5.7%	4.75	0.016 mg/L (≈ 0.0286 µM)	0.016 mg/L (≈ 0.0286 µM)	0.016 mg/L (≈ 0.0286 µM)	0.031 mg/L (≈ 0.0555 µM)	0.13 mg/L (≈ 0.233 µM)	3.03	MIC50 (Acinetobacter baumannii): 0.13 mg/L (≈ 0.233 µM); MIC90 (Acinetobacter baumannii): 1 mg/L (≈ 1.79 µM); log10CFU/g (Haemophilus influenzae [13]): 1.77; log10CFU/g (Haemophilus influenzae [16]): 4.87; MIC (Moraxella catarrhalis): 0.016 mg/L (≈ 0.0286 µM); MIC50 (Moraxella catarrhalis): 0.016 mg/L (≈ 0.0286 µM); MIC90 (Moraxella catarrhalis): 0.016 mg/L (≈ 0.0286 µM); MIC (Streptococcus pneumoniae [17]): 0.016 mg/L (≈ 0.0286 µM); MIC50 (Streptococcus pneumoniae [17]): 0.016 mg/L (≈ 0.0286 µM); MIC90 (Streptococcus pneumoniae [17]): 0.016 mg/L (≈ 0.0286 µM); log10CFU/g (Staphylococcus aureus [18]): 1.99
CN(C)c1cc(CNCC(C)(C)C)c(O)c2c1C[C@H]1C[C@H]3[C@H](N(C)C)C(O)=C(C(N)=O)C(=O)[C@@]3(O)C(O)=C1C2=O [OMADACYCLINE]	0.5 mg/L (≈ 0.898 µM)	0.25 mg/L (≈ 0.449 µM)	100%	0.031 mg/L (≈ 0.0557 µM)	2 mg/L (≈ 3.59 µM)	2 mg/L (≈ 3.59 µM)	16 mg/L (≈ 28.7 µM)	2 mg/L (≈ 3.59 µM)	33%	0.125 mg/L (≈ 0.225 µM)	–	–	0.7%	–	–	–	–	–	–	–	bioavailability [19]: 33%; bioavailability [20]: 1.5%; ED50 (Staphylococcus aureus [21]): 30.3 mg/kg
CN(C)[C@@H]1C(O)=C(C(N)=O)C(=O)[C@@]2(O)C(O)=C3C(=O)c4c(O)cccc4[C@@](C)(O)[C@H]3C[C@@H]12 [TETRACYCLINE]	1 mg/L (≈ 2.25 µM)	–	100%	0.25 mg/L (≈ 0.563 µM)	> 32 mg/L	2 mg/L (≈ 4.5 µM)	> 32 mg/L	4 mg/L (≈ 9 µM)	100%	–	–	–	–	–	–	–	–	–	–	–	bioavailability [19]: 50%; bioavailability [20]: 6.3%; ED50 (Staphylococcus aureus [21]): 6.9 mg/kg
CC[C@H]1OC(=O)[C@H](C)[C@@H](O[C@H]2C[C@@](C)(OC)[C@@H](O)[C@H](C)O2)[C@H](C)[C@@H](O[C@@H]2O[C@H](C)C[C@H](N(C)C)[C@H]2O)[C@](C)(O)C[C@@H](C)CN(C)[C@H](C)[C@@H](O)[C@]1(C)O [AZITHROMYCIN]	–	–	–	–	–	–	–	–	–	–	–	–	–	–	–	–	–	–	–	–	log10CFU/g (Haemophilus influenzae [22]): >=6
CC(=O)NC[C@H]1CN(c2ccc(N3CCOCC3)c(F)c2)C(=O)O1 [LINEZOLID]	–	–	–	–	–	–	–	–	–	–	8 mg/L (≈ 23.7 µM)	16 mg/L (≈ 47.4 µM)	–	3.56	1 mg/L (≈ 2.96 µM)	1 mg/L (≈ 2.96 µM)	2 mg/L (≈ 5.93 µM)	2 mg/L (≈ 5.93 µM)	4 mg/L (≈ 11.9 µM)	1.29	MIC (Haemophilus influenzae [10]): 8 mg/L (≈ 23.7 µM); MIC50 (Moraxella catarrhalis): 8 mg/L (≈ 23.7 µM); MIC90 (Moraxella catarrhalis): 8 mg/L (≈ 23.7 µM); MIC50 (Streptococcus pneumoniae [17]): 1 mg/L (≈ 2.96 µM); MIC90 (Streptococcus pneumoniae [17]): 1 mg/L (≈ 2.96 µM); log10CFU/g (Staphylococcus aureus [18]): 2.46

— ChEMBL document CHEMBL2057101, “Fluorocyclines. 2. Optimization of the C-9 side-chain for antibacterial activity and oral efficacy” (J Med Chem, 2012)
